MBD2 DNA inh = inhibitors of MBD2 binding to methylated DNA, primary screen, biochemical, TR-FRET, DNA-binding domain, human | Methyl-CpG-binding domain protein 2 (Homo sapiens), Q9UBB5 | MBD2 binding to methylated oligonucleotide | inhibition, % at 4.4 µM | 370,000 tested, 0.31% active | AID 686964, 2013; in the data active = inhibition above about 13%
PRMT1 FP inh = PRMT1 methyltransferase inhibitors, primary screen, biochemical, fluorescence polarization; Protein arginine N-methyltransferase 1 (Homo sapiens), Q99873; recombinant PRMT1, activity-based probe fluorescence polarization; inhibition, % at 2.79 µM; 370,000 tested, 1.3% active; AID 652257, 2013;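 active = inhibition above about 21% made by adding two undisclosed values, limit read from the data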
UHRF1 binding = UHRF1 methylated DNA binding inhibitors, primary screen, counter-screen for MBD2 inhibitor project, biochemical, TR-FRET, human UHRF1, single concentration; inhibition, % at 4.4 µM; UHRF1 binding to methylated oligo; 370,000 tested, 0.75% active; AID 687016, 2013; in the data active = inhibition above about 21%;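 also: UHRF1 SRA domain binding a hemimethylated CpG hairpin DNA probe; 0% = median of test compound wells and 100% = reference inhibitor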
Target sequence (Q96T88 whole entry, looked up, the tested form may be a part): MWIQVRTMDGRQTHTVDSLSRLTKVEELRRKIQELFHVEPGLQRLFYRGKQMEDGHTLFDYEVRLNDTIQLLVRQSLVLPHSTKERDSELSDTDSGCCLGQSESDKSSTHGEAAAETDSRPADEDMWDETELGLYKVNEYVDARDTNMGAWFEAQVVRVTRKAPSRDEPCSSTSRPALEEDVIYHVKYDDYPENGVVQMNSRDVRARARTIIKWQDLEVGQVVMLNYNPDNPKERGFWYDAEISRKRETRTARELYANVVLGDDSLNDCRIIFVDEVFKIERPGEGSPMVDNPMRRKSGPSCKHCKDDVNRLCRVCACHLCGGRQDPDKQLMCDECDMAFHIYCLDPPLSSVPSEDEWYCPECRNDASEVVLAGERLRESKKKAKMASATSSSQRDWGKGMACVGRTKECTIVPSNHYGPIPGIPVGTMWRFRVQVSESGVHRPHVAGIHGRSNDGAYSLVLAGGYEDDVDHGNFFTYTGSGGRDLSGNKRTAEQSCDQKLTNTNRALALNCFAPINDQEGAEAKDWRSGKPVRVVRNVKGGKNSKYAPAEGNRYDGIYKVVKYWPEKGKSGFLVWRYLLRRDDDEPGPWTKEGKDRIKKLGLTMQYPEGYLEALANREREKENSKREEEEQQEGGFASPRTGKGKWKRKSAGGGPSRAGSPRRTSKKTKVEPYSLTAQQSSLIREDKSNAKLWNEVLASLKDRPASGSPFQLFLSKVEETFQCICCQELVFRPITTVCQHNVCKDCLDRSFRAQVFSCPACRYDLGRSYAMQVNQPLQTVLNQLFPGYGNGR
RBBP9 inhibitor = human RBBP9 inhibitors, primary screen, biochemical, fluorescence polarization, FP-Rh probe, HTS; recombinant RBBP9; inhibition, % at 7.94 µM; 220,000 tested, 0.2% active; AID 1515, 2009;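 active = inhibition above the campaign mean of all tested compounds plus 3 SD, cut at about 14% in these data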;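 also: plate controls were DMSO wells with RBBP9 for no effect and wells lacking RBBP9 protein for full effect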
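Controls: DMSO-treated enzyme wells and wells lacking RBBP9 | Material: RBBP9 protein | Technique: Fluorescence polarization | Replication: Single well per compound, no replicates | Buffer or medium: Tris-NaCl-Pluronic buffer, pH 8.0 | Timing: 30 min compound preincubation, 45 min probe labeling, 25 °C | Read-out basis: Percent inhibition from mP, scaled between DMSO and no-protein wells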
LEDGF integ inh = blockers of LEDGF/p75-dependent integrase strand transfer – biochemical, TR-FRET, high throughput, primary screen; HIV-1 integrase (with human LEDGF/p75); TR-FRET IN-LEDGF/p75 DNA integration, Eu/Cy5; inhibition, % at 3.7 µM; 370,000 tested, 0.64% active; AID 743269, 2014;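 active = inhibition above the screen-wide mean plus 3 SD, cut at about 13% in these data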;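 also: signal is the Cy5 over europium emission ratio at 671 and 618 nm; 0% = plate median of compound wells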
ABHD5 PLIN5 PPI = ABHD5-PLIN5 interaction inhibitors, primary screen, cell lysate, split luciferase complementation, luminescence | Split G. princeps luciferase complementation, 4 h | inhibition, % at 4 µM | 360,000 tested, 0.78% active;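 active = inhibition above the mean inhibition across every tested compound plus 3 SD, cut at about 22% in these data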;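 also: 0% = DMSO only wells and the 100% control is not disclosed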
Starred values were filed as active, the others as inactive; i = inactive; · = no result shown; + = active, no number. Rows were chosen to be rich in hits. Some 3.1% of all compounds tested hit in one or more screens of this group.

SMILES	MBD2 DNA inh	PRMT1 FP inh	UHRF1 binding	RBBP9 inhibitor	LEDGF integ inh	ABHD5 PLIN5 PPI
O=C(Nc1nc(=O)c2ccccc2s1)c1ccc(F)cc1	3	48*	2	7	-2	-14
CCCCn1c(N)c(N(CCOC)C(=O)CSCc2ccccc2C)c(=O)[nH]c1=O	13	0	33*	·	7	-1
CC(=O)OC(C(=O)Nc1nccs1)c1ccccc1 (configuration not stated)	2	0	5	·	2	1
Cc1cccc(/C=C/C(=O)c2cc(Br)ccc(=O)c2O)c1	4	37*	4	1	13	23*
O=C(O)c1ccc(NS(=O)(=O)c2ccc(Cl)c(C(=O)Nc3ccccc3)c2)cc1	-3	-1	23*	·	4	9
c1ccc(-c2nc(-c3ccco3)n3ccccc23)cc1	-1	24*	3	-8	5	11
CCN(Cc1ccccc1)S(=O)(=O)c1c(N)n(C)c(=O)n(C)c1=O	13	4	30*	·	3	1
O=C(CN1CCCC1)Nc1cccc(Cl)c1	3	-3	2	·	0	6
CSc1nc2ccccc2cc1/C=C(\C#N)c1ccccc1	-1	0	2	-2	4	-11
COC(=O)Nc1ccc2c(c1)ncn2C1CCCCC1	1	2	1	-9	-2	-1
O=C(NCc1ccco1)c1nc2nc(-c3cccs3)cc(C(F)(F)F)n2n1	5	23*	8	-6	12	13
CCCC[C@H](C(=O)N(C)c1cccc(OC)c1)[C@@H](O)c1ccc(Cl)cc1	3	5	-2	·	1	·
COC(=O)C1CN(Cc2ccc(OC)cc2)CCS(=O)(=O)N1Cc1ccc(Cl)cc1 (configuration not stated)	-4	3	-1	·	-3	·
C#CCOCCOCCOCCNc1nc(N2CCOCC2)nc(N2CCN(C(=O)CCCCCCCCCCNC(=O)[C@H](CO)n3cc(CCCCCN)nn3)CC2)n1	2	-1	-1	·	-3	4
COC(=O)C1=C(C)N(Cc2ccccc2C(F)(F)F)C(=NCc2ccccc2)NC1c1ccc(Cl)cc1 (configuration not stated)	0	-2	6	·	-1	·
C#CCOCCOCCOCCNc1nc(N2CCN(C(=O)[C@H](Cc3ccc(O)cc3)n3cc([C@@H](N)C(C)CC)nn3)CC2)nc(N2CCN(C(=O)[C@H](Cc3cc4ccccc4[nH]3)n3cc([C@@H](N)C(C)CC)nn3)CC2)n1 (some centres not stated)	·	·	·	1	·	25*
COc1ccc(NC(=S)NNC(=O)COc2ccc(Cl)cc2Cl)cc1	-1	24*	4	-2	0	-8
N#Cc1ccc(Cn2ccc3ccc(-c4ccc5ccn(C(=O)c6ccccc6)c5c4)cc32)cc1	1	0	-6	·	-1	·
Cc1c(C#N)c(N)nc(Cl)c1C#N	0	-3	0	0	-2	3
O=C(Oc1nsnc1N1CCOCC1)N(c1ccccc1)c1ccccc1	-1	-1	1	-3	-3	-3
CCCCn1c(N)c(N(CCOC)C(=O)C2CCN(S(=O)(=O)c3ccc(Cl)cc3)CC2)c(=O)[nH]c1=O	7	3	24*	·	3	0
CCCc1nc2c3ccccc3ccn2c1Cc1cccc(F)c1	4	-2	21*	·	4	-5
CNc1ccc2c3c(cccc13)C(=O)N(C)C2=O	-145	+	i	·	1	-11
O=C1CC(NCC2CCCO2)C(=O)N1c1ccc(Cl)cc1 (configuration not stated)	-2	1	-3	-2	-2	5
O=C(CNc1nnnn1-c1ccccc1)N1CCCC1	8	3	-2	·	-4	·
SMILES	MBD2 DNA inh	PRMT1 FP inh	UHRF1 binding	RBBP9 inhibitor	LEDGF integ inh	ABHD5 PLIN5 PPI
CCOc1ccc(CCNC(=O)Nc2ccccc2C)cc1OCC	-1	5	21*	·	-8	-5
O=C1NC(=O)/C(=C/c2cc3c(cc2Br)OCO3)S1	-4	1	-4	·	3	-4
O=C(CN(CCc1ccccc1)S(=O)(=O)c1ccc(F)cc1)N1CCOCC1	-1	2	1	·	0	·
O=C(NC1CCCCC1)C(c1ccncc1)N(Cc1ccc2c(c1)OCO2)C(=O)c1cnsn1 (configuration not stated)	0	4	21*	-4	12	-1
OC[C@H]1O[C@@H](c2nc(-c3ccc4c(c3)CCO4)no2)[C@H](O)[C@@H](O)[C@H]1O	2	-3	-1	·	1	-5
COC(=O)[C@]12C[C@H](CC(=O)N3CCCC3)C(=O)N(Cc3ccco3)C1=C[C@H](C(C)(C)C)O[C@@H]2C	-1	4	1	·	1	·
COc1ccc(C(=O)/C=C(\C)Nc2ccc3c(c2)OCO3)cc1	-3	22*	-4	-4	4	-2
O=C(CCl)Oc1ccc2occ(C(=O)c3cccs3)c2c1	13	-1	29*	1	12	-1
CC(C)C[C@@H]1COc2cc(Br)ccc2S(=O)(=O)N1Cc1cn(Cc2ccco2)nn1	2	0	-3	·	-1	·
COc1cccc(-c2ccc(C#N)c(=O)[nH]2)c1	-8	-3	-1	6	0	0
CCOC(=O)COc1coc(CN2CCN(c3cccc(Cl)c3)CC2)cc1=O	-2	4	1	·	1	2
N#C/C(=C\c1c(N2CCCCCC2)nc2ccccn2c1=O)C(=O)NC1CCS(=O)(=O)C1 (configuration not stated)	12	1	24*	-2	2	5
OCC1OC(n2cnc3c(=S)nc[nH]c32)CC1O (configuration not stated)	8	21*	8	·	4	2
Cc1sc(NC(=O)C2=COCCO2)nc1-c1ccc(F)cc1	4	3	5	·	-7	3
O=C(CSC1=NCCS1)Nc1nc2ccccc2s1	-1	42*	-2	-4	-1	-6
Nc1sc2c(c1C(=O)NCCc1ccccc1)CCCC2	5	36*	-3	·	0	-25
CCCCOCCCNC(=O)C[C@H]1C[C@@]2(C(=O)OC)C(=C[C@H](C3CCCC3)O[C@@H]2C)N(Cc2ccc(Cl)cc2Cl)C1=O	-2	-1	-1	·	-2	·
N#Cc1ccc(-c2csc(NC3=NCCCCC3)n2)cc1	3	-4	39*	1	1	16
COc1ccc(OC)c(NC(=O)CCCc2ccccc2)c1	2	22*	-1	·	-7	7
C#CCOCCOCCOCCNc1nc(N2CCN(C(=O)CCCCCCCCCCNC(=O)Cn3cc(C[C@@H](C)O)nn3)CC2)nc(N2CCN(C(=O)CCCCCCCCCCNC(=O)[C@H](CCCCN)n3cc(C[C@@H](C)CC)nn3)CC2)n1	·	·	·	·	·	43*
COc1ccc(/C=C/C(O)=C2/C(=O)N(C)C3(C)CC2c2ccccc2O3)cc1 (configuration not stated)	-5	-1	-1	-11	-4	7

Source: PubChem BioAssay
